ChEMBL document CHEMBL2157936, “Structure-activity relationships for side chain oxysterol agonists of the hedgehog signaling pathway” (ACS Med Chem Lett, 2012)
One block for each compound: values may come before it. Calls of active or inactive are those of the source. No cut-off for these calls is given here.

Assays:
[1] = Agonist activity at LXR in mouse C3H10T1/2 cells assessed as fold increase in ABCA1 expression at 5 uM by RT-PCR analysis relative to control; format: functional, C3H 10T1/2
[2] = Selectivity ratio of agonist activity at Hh receptor over agonist activity at LXR in mouse C3H10T1/2 cells; format: functional, C3H 10T1/2
[3] = Agonist activity at Hh receptor in mouse C3H10T1/2 cells assessed as fold increase in Gli1 expression at 5 uM by RT-PCR analysis relative to control; format: functional, C3H 10T1/2
[4] = (§1) Agonist activity at Hh receptor in mouse M210B4 cells assessed as increase in Gli1 expression by RT-PCR analysis; format: functional, cell-based
How it was run: (§2)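 Dose-response in C3H10T1/2 and M2-10B4 cells. Read-out: mRNA of GLI1, PTCH (Hh) or ABCA1 (LXR), expressed relative to the DMSO control. EC50 values were derived from these curves.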

M210B4 [5] = assay: as §1; format: functional, cell-based; how it was run: as §2
M210B4 [6] = assay: Agonist activity at Hh receptor in mouse M210B4 cells assessed as upregulation of Gli1 at 5 uM after 24 hrs by RT-PCR analysis in presence of cyclopamine relative to control; format: functional, cell-based
How it was run: (§3)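 Read-out: GLI1 or PTCH mRNA in M2-10B4 cells. Cells were pretreated for 2 h with cyclopamine (5 μM), or left without it, then given OHC (5 μM). mRNA was measured after 24 h of incubation and expressed as fold induction over the DMSO control, set at 1. Data come from a representative experiment run in triplicate.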

M210B4 [7] = assay: Induction of Hh receptor-mediated osteogenesis in mouse M210B4 cells assessed as fold increase in Osx expression at 5 uM after 24 hrs by RT-PCR analysis relative to control; format: cell-based
How it was run: (§4)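 M2-10B4 cells received OHC (5 μM), or the 20(S)-/22(S)-OHC pair (5 μM each). Osterix and alkaline phosphatase mRNA were measured at time points of 24, 48 and 96 h. Expression is relative to the DMSO control. Data come from a representative experiment run in triplicate.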

M210B4 [8] = assay: Induction of Hh receptor-mediated osteoblast formation in mouse M210B4 cells assessed as increase in ALP expression at 5 uM after 48 hrs by RT-PCR analysis relative to control; format: cell-based; how it was run: as §4
[9] = (§5) Agonist activity at Hh receptor in mouse M210B4 cells assessed as increase in Ptch expression by RT-PCR analysis; format: functional, cell-based; how it was run: as §2
M210B4 [10] = assay: as §5; format: functional, cell-based; how it was run: as §2
[11] = Agonist activity at LXR in mouse C3H10T1/2 cells assessed as increase in ABCA1 expression by RT-PCR analysis; format: functional, cell-based; settings: C3H 10T1/2; how it was run: as §2
C3H 10T1/2 [12] = assay: Selectivity ratio of EC50 for LXR to EC50 for Hh receptor in mouse C3H10T1/2 cells; format: cell-based
M210B4 [13] = assay: Agonist activity at Hh receptor in mouse M210B4 cells assessed as upregulation of Gli1 at 5 uM after 24 hrs by RT-PCR analysis relative to control; format: functional, cell-based; how it was run: as §3
M210B4 [14] = assay: Induction of Hh receptor-mediated osteogenesis in mouse M210B4 cells assessed as fold increase in Osx expression at 5 uM up to 96 hrs by RT-PCR analysis relative to control; format: cell-based; how it was run: as §4
M210B4 [15] = assay: Induction of Hh receptor-mediated osteoblast formation in mouse M210B4 cells assessed as increase in ALP expression at 5 uM up to 96 hrs by RT-PCR analysis relative to control; format: cell-based; how it was run: as §4
M210B4 [16] = assay: Agonist activity at Hh receptor in mouse M210B4 cells assessed as upregulation of Ptch at 5 uM after 24 hrs by RT-PCR analysis in presence of cyclopamine relative to control; format: functional, cell-based; how it was run: as §3
M210B4 [17] = assay: Induction of Hh receptor-mediated osteoblast formation in mouse M210B4 cells assessed as increase in ALP expression at 5 uM after 24 hrs by RT-PCR analysis relative to control; format: cell-based; how it was run: as §4
C3H 10T1/2 [18] = assay: (§6) Agonist activity at Hh receptor in mouse C3H10T1/2 cells assessed as increase in Gli1 expression by RT-PCR analysis; format: functional, cell-based; how it was run: as §2
[19] = as §6; format: functional, cell-based; settings: C3H 10T1/2; how it was run: as §2
M210B4 [20] = assay: Ratio of EC50 for Hh receptor in mouse M210B4 cells to EC50 for Hh receptor in mouse C3H10T1/2 cells; format: cell-based
C3H 10T1/2 [21] = assay: (§7) Agonist activity at Hh receptor in mouse C3H10T1/2 cells assessed as increase in Ptch expression by RT-PCR analysis; format: functional, cell-based; how it was run: as §2
[22] = as §7; format: functional, cell-based; settings: C3H 10T1/2; how it was run: as §2
M210B4 [23] = assay: Selectivity ratio of EC50 for LXR to EC50 for Hh receptor in mouse M210B4 cells; format: cell-based
M210B4 [24] = assay: Induction of Hh receptor-mediated osteogenesis in mouse M210B4 cells assessed as fold increase in Osx expression at 5 uM after 48 hrs by RT-PCR analysis relative to control; format: cell-based; how it was run: as §4
M210B4 [25] = assay: Agonist activity at Hh receptor in mouse M210B4 cells assessed as upregulation of Ptch at 5 uM after 24 hrs by RT-PCR analysis relative to control; format: functional, cell-based; how it was run: as §3
[26] = Agonist activity at LXR in mouse M210B4 cells assessed as increase in ABCA1 expression by RT-PCR analysis; format: functional, cell-based; how it was run: as §2

SMILES: CC(C)C[C@H](O)C[C@@H](C)[C@H]1CC[C@H]2[C@@H]3CC=C4C[C@@H](O)CC[C@]4(C)[C@H]3CC[C@]12C
fold change (FC) [1]: 3.6
Selectivity ratio [2]: 9
fold change (FC) [3]: 32.4

SMILES: CC(C)(O)CC[C@](C)(O)[C@H]1CC[C@H]2[C@@H]3CC=C4C[C@@H](O)CC[C@]4(C)[C@H]3CC[C@@]21C
fold change (FC) [1]: 10.3
Selectivity ratio [2]: 1.8
fold change (FC) [3]: 18.1

SMILES: C[C@H](C(=O)CCC(C)(C)O)[C@H]1CC[C@H]2[C@@H]3CC=C4C[C@@H](O)CC[C@]4(C)[C@H]3CC[C@]12C
fold change (FC) [1]: 21.7
fold change (FC) [3]: 6

SMILES: CC(C)(O)CCC[C@](C)(O)[C@H]1CC[C@H]2[C@@H]3CC=C4C[C@@H](O)CC[C@]4(C)[C@H]3CC[C@@]21C
fold change (FC) [1]: 26.3
Selectivity ratio [2]: 4.1
fold change (FC) [3]: 107.8

SMILES: C[C@H](C(O)CCC(C)(C)O)[C@H]1CC[C@H]2[C@@H]3CC=C4C[C@@H](O)CC[C@]4(C)[C@H]3CC[C@]12C (mixture of isomers)
fold change (FC) [1]: 0.9
fold change (FC) [3]: 1

SMILES: CC(C)CC[C@@H](O)[C@@H](C)[C@H]1CC[C@H]2[C@@H]3CC=C4C[C@@H](O)CC[C@]4(C)[C@H]3CC[C@]12C [22(R)-HYDROXYCHOLESTEROL]
fold change (FC) [1]: 24.1
fold change (FC) [3]: 4.7

SMILES: CC(C)CCC[C@](C)(O)[C@H]1CC[C@H]2[C@@H]3CC=C4C[C@@H](O)CC[C@]4(C)[C@H]3CC[C@@]21C
fold change (FC) [1]: 13.4
Selectivity ratio [2]: 6.8
fold change (FC) [3]: 91.8

SMILES: C[C@H](CCO)[C@H]1CC[C@H]2[C@@H]3CC=C4C[C@@H](O)CC[C@]4(C)[C@H]3CC[C@]12C
fold change (FC) [1]: 0.4
Selectivity ratio [2]: 10.4
fold change (FC) [3]: 4.1

EC50 [4]: 570 nM
EC50 [9]: 580 nM
EC50 [11]: 1530 nM
EC50 [19]: 540 nM
EC50 [22]: 650 nM
EC50 [26]: 1540 nM
SMILES: CC(C)C[C@@H](O)C[C@@H](C)[C@H]1CC[C@H]2[C@@H]3CC=C4C[C@@H](O)CC[C@]4(C)[C@H]3CC[C@]12C
Activity (M210B4 [5]): Dose-dependent effect
Activity (M210B4 [6]): inactive
fold change (FC) (M210B4 [7]): 5
Activity (M210B4 [8]): Active
Activity (M210B4 [10]): Dose-dependent effect
fold change (FC) [1]: 4.9
Ratio EC50 (C3H 10T1/2 [12]): 3
Activity (M210B4 [13]): Active
Selectivity ratio [2]: 17.8
Activity (M210B4 [14]): Active
Activity (M210B4 [15]): Active
Activity (M210B4 [16]): inactive
Activity (M210B4 [17]): Active
Activity (C3H 10T1/2 [18]): Dose-dependent effect
Ratio EC50 (M210B4 [20]): 1.06
Activity (C3H 10T1/2 [21]): Dose-dependent effect
Ratio EC50 (M210B4 [23]): 3
fold change (FC) (M210B4 [24]): > 30
Activity (M210B4 [25]): Active
fold change (FC) [3]: 87.1

SMILES: C[C@@H]([C@H]1CC[C@H]2[C@@H]3CC=C4C[C@@H](O)CC[C@]4(C)[C@H]3CC[C@]12C)[C@@H](O)CCC(C)(C)O
fold change (FC) [1]: 2.9
Selectivity ratio [2]: 3.4
fold change (FC) [3]: 9.9

SMILES: CC(C)CCC[C@@H](C)[C@H]1CC[C@H]2[C@@H]3[C@@H](O)C=C4C[C@@H](O)CC[C@]4(C)[C@H]3CC[C@]12C
fold change (FC) [1]: 0.6
Selectivity ratio [2]: 2.6
fold change (FC) [3]: 1.6

SMILES: CC(C)CC[C@H](O)[C@@H](C)[C@H]1CC[C@H]2[C@@H]3CC=C4C[C@@H](O)CC[C@]4(C)[C@H]3CC[C@]12C
fold change (FC) [1]: 2.3
Selectivity ratio [2]: 22.8
fold change (FC) [3]: 52.5

SMILES: C[C@H](CCCC(C)(C)O)[C@H]1CC[C@H]2[C@@H]3CC=C4C[C@@H](O)CC[C@]4(C)[C@H]3CC[C@]12C
fold change (FC) [1]: 9.8
Selectivity ratio [2]: 7.1
fold change (FC) [3]: 69.9
